Measured values reported in ChEMBL document CHEMBL1123831, “17-Heteroaroyl esters of corticosteroids. 2. 11 beta-Hydroxy series” (1987).

Key:
[1] = organism: Mus musculus; experiment: Anti-inflammatory potency was measured in mice by modification of the croton oil ear assay; set-up: reference not given here
[2] = organism: Mus musculus; experiment: Anti-inflammatory potency was measured in mice at 5 hours by modification of the Tonelli croton oil ear assay; format: functional
Procedure, shortened: (§1)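 Topical dosing in mice. Compounds at 10^-4% to 10^-6% (w/v) were dissolved in 0.6–0.7% croton oil, in a vehicle of pyridine/water/diethyl ether 20:5:74 (v/v). 10 µL was applied to the inner aspect of both pinnae daily for 5 days. Animals were killed 5 h after the last dose, and 6-mm ear punch biopsies were weighed. Potency was calculated relative to betamethasone 17-valerate from the mean left-plus-right ear punch weights.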

[3] = organism: Mus musculus; experiment: Anti-inflammatory potency was measured in mice at 5 hours by modification of the croton oil ear assay; format: functional
Procedure, shortened: as §1

Structure (SMILES) | Potency [1] | Potency [2] | Potency [3]
C[C@@H]1CC2C3CCC4=CC(=O)C=CC4(C)[C@@]3(F)C(O)CC2(C)[C@@]1(OC(=O)c1ccco1)C(=O)CCl (stereo partly drawn) | 2.3 | 1.6 | 
C[C@@H]1CC2C3CCC4=CC(=O)C=CC4(C)[C@@]3(Cl)C(O)CC2(C)[C@@]1(OC(=O)c1cccs1)C(=O)CCl (stereo partly drawn) | 4.5 | 1.2 | 
C[C@@H]1CC2C3CCC4=CC(=O)C=CC4(C)[C@@]3(Cl)C(O)CC2(C)[C@@]1(OC(=O)c1ccco1)C(=O)CCl (stereo partly drawn) | 6.1 | 1 | 
CC(=O)OCC(=O)[C@@]1(OC(=O)c2ccco2)CCC2C3CCC4=CC(=O)C=CC4(C)C3C(O)CC21C (stereo partly drawn) | 0.9 | 1.3 | 
COCC(=O)OCC(=O)[C@@]1(OC(=O)c2ccco2)[C@H](C)CC2C3CCC4=CC(=O)C=CC4(C)[C@@]3(Cl)C(O)CC21C (stereo partly drawn) | 4.3 |  | 
C[C@H]1CC2C3CCC4=CC(=O)C=CC4(C)[C@@]3(F)C(O)CC2(C)[C@@]1(OC(=O)c1ccco1)C(=O)CCl (stereo partly drawn) | 0.9 | 0.6 | 
CC(=O)OCC(=O)[C@@]1(OC(=O)c2ccco2)[C@H](C)CC2C3CCC4=CC(=O)C=CC4(C)[C@@]3(F)C(O)CC21C (stereo partly drawn) | 2.2 | 1.7 | 
C[C@@H]1CC2C3CCC4=CC(=O)C=CC4(C)[C@@]3(F)C(O)CC2(C)[C@@]1(OC(=O)c1ccoc1)C(=O)CCl (stereo partly drawn) | 1.2 | 1 | 
CC(=O)OCC(=O)[C@@]1(OC(=O)c2cccs2)[C@H](C)CC2C3CCC4=CC(=O)C=CC4(C)[C@@]3(F)C(O)CC21C (stereo partly drawn) | 2.9 | 1.6 | 
CC(=O)OCC(=O)[C@@]1(OC(=O)c2ccco2)[C@H](C)CC2C3CCC4=CC(=O)C=CC4(C)[C@@]3(Cl)C(O)CC21C (stereo partly drawn) | 4.4 | 1.7 | 
CC(=O)OCC(=O)[C@@]1(OC(=O)c2ccoc2)[C@H](C)CC2C3CCC4=CC(=O)C=CC4(C)[C@@]3(F)C(O)CC21C (stereo partly drawn) | 3.2 | 2.9 | 
CC(=O)OCC(=O)[C@@]1(OC(=O)c2ccco2)[C@@H](C)CC2C3CCC4=CC(=O)C=CC4(C)[C@@]3(F)C(O)CC21C (stereo partly drawn) | 0.2 | 0.5 | 
C=C1CC2C3CCC4=CC(=O)C=CC4(C)C3C(O)CC2(C)[C@@]1(OC(=O)c1ccco1)C(=O)COC(C)=O (stereo partly drawn) | 1.2 | 2.7 | 
C[C@@H]1CC2C3C[C@H](F)C4=CC(=O)C=CC4(C)[C@@]3(Cl)C(O)CC2(C)[C@@]1(OC(=O)c1ccco1)C(=O)CCl (stereo partly drawn) | 5.1 | 1.1 | 
CCCCC(=O)O[C@]1(C(=O)CO)[C@@H](C)C[C@H]2[C@@H]3CCC4=CC(=O)C=C[C@]4(C)[C@@]3(F)[C@@H](O)C[C@@]21C [BETAMETHASONE VALERATE] | 1 | 1 | 
COCC(=O)OCC(=O)[C@@]1(OC(=O)c2ccco2)[C@H](C)CC2C3CCC4=CC(=O)C=CC4(C)[C@@]3(F)C(O)CC21C (stereo partly drawn) | 3.2 | 0.8 | 
CCC(=O)OCC(=O)[C@@]1(OC(=O)c2ccco2)[C@H](C)CC2C3CCC4=CC(=O)C=CC4(C)[C@@]3(F)C(O)CC21C (stereo partly drawn) | 6.8 | 2.1 | 
C[C@@H]1C[C@H]2[C@@H]3CCC4=CC(=O)C=C[C@]4(C)[C@@]3(Cl)[C@@H](O)C[C@]2(C)[C@@]1(OC(=O)c1ccco1)C(=O)CF | 4.4 | 1.4 | 
CCC(=O)OCC(=O)[C@@]1(OC(=O)c2ccco2)[C@H](C)CC2C3CCC4=CC(=O)C=CC4(C)C3C(O)CC21C (stereo partly drawn) | 1.5 | 1.1 | 
C[C@H]1CC2C3CCC4=CC(=O)C=CC4(C)[C@@]3(F)C(O)CC2(C)[C@@]1(OC(=O)c1cccs1)C(=O)CCl (stereo partly drawn) | 2.6 | 1.3 | 
CC(=O)OCC(=O)[C@@]1(OC(=O)c2ccc(C)s2)[C@H](C)CC2C3CCC4=CC(=O)C=CC4(C)[C@@]3(F)C(O)CC21C (stereo partly drawn) | 1.7 | 2.4 | 
C=C1CC2C3CCC4=CC(=O)C=CC4(C)[C@@]3(F)C(O)CC2(C)[C@@]1(OC(=O)c1ccco1)C(=O)COC(C)=O (stereo partly drawn) | 1.1 | 0.5 | 
C=C1CC2C3CCC4=CC(=O)C=CC4(C)C3(Cl)C(O)CC2(C)[C@@]1(OC(=O)c1ccco1)C(=O)COC(C)=O (stereo partly drawn) |  | 2.3 | 2.2
CC(=O)OCC(=O)[C@@]1(OC(=O)c2ccco2)[C@H](C)CC2C3C[C@H](F)C4=CC(=O)C=CC4(C)C3C(O)CC21C (stereo partly drawn) | 2.1 | 2.7 | 
CCCC(=O)OCC(=O)[C@@]1(OC(=O)c2ccco2)[C@H](C)CC2C3CCC4=CC(=O)C=CC4(C)[C@@]3(F)C(O)CC21C (stereo partly drawn) |  | 1.1 | 
